Sampled rows, rich in hits. Any-hit rate of the full collection: about 3.1%.
hERG rescue = hERG rescue from dofetilide block, primary screen, cell-based, CHO-hERG, FluxOR thallium flux, dofetilide IC70; 0.51% of 310,000 active; dofetilide IC70 present; activation (rescue from dofetilide block), less the hit threshold, % at 10 µM;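 active = activation above the mean of controls blocked by dofetilide plus 5 SD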;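 note: thallium influx through hERG after potassium depolarization seen as dye fluorescence rise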
KCNQ1 inh = inhibitors of human KCNQ1 channel, primary screen, cell-based, thallium flux, high-throughput; CHO-K1 KCNQ1, FluxOR thallium flux fluorescence; active compounds read high; B-score at 10 µM; 1.3% of 310,000 active; AID 2642, 2010;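 active = compounds whose thallium flux B-score, printed positive for inhibition, exceeds three library SD while starting fluorescence stays within three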;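 note: channel opened by potassium depolarization with thallium stimulus after 20 min compound exposure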
KCNK9 block = KCNK9 potassium channel inhibitors, primary screen, HEK293 cells, thallium flux; FluxOR thallium flux fluorescence; active compounds read low; 1.2% of 310,000 active; Potassium channel subfamily K member 9 (Homo sapiens), Q9NPC2; AID 488922, 2010; B-score at 10 µM;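 active = ratio B-score over 3 SD below the library mean, with starting fluorescence within 5 SD of its mean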;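 note: negative B-score means less thallium flux so channel inhibition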
KCNK3 block = human KCNK3 channel inhibitors, primary screen, CHO cells, FluxOR thallium flux, B-score; 0.84% of 340,000 active; FluxOR fluorescence; active compounds read low; AID 602410, 2012; Potassium channel subfamily K member 3 (Homo sapiens), O14649; B-score at 10 µM;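 active = B-score under library mean minus 4 SD, starting fluorescence ratio at most library mean plus 5 SD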;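 note: more negative B-score means stronger inhibition of thallium flux through KCNK3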
KCNQ1 pot = potentiators or activators of KCNQ1 channel, primary screen, cell-based, thallium flux, high-throughput; 0.35% of 310,000 active; B-score at 10 µM; Potassium voltage-gated channel subfamily KQT member 1 (Homo sapiens), P51787; CHO-K1 KCNQ1, thallium flux FluxOR fluorescence; active compounds read high;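 active = fluorescence ratio B-score, a plate-corrected score, at least three library SD, with initial intensity B-score within 5 SD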
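Medium – assay buffer, equal DMSO in all wells · Material – CHO-K1 cell line with stable KCNQ1 potassium channel expression · Signal – kinetic FluxOR thallium fluorescence, 10-s 1-Hz baseline, 110-s post-stimulus read · Compound – single concentration per compound, DMSO matched to controls · Schedule – 37 °C overnight plating, 90-min dark dye load, 20-min compound pretreatment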
KCNQ1 inh valid = KCNQ1 potassium channel inhibitors, confirmation, cell-based, Tl flux, duplicate; 93% of 1,600 active; KCNQ1 cell line, FluxOR thallium flux fluorescence; AID 588353, 2011; inhibition, % at 10 µM; shares compounds with KCNQ1 inh;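 active = primary screen active, with duplicate mean exceeding buffer control mean plus 3 SD of buffer wells, cut at about 28% in these data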;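 note: 0% = buffer control ratio and 100% = XE991 inhibitor control ratio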
CHO KCNQ1 ctr = thallium flux effects in parental CHO cells, counter-screen for KCNQ1 inhibitor project, cell-based, Tl flux | fluorescence ratio (Tl flux) at 10 µM | parental CHO-K1, FluxOR thallium flux fluorescence ratio; active compounds read low; zero means no signal rise above baseline | AID 588366, 2011 | shares compounds with KCNQ1 inh | 21% of 1,600 active;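 active = mean of duplicate thallium-flux fluorescence ratios in parental host cells more than 5 SD below the buffer control mean, cut at about 0.38 in these data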;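 note: ratio is peak minus minimum fluorescence divided by baseline fluorescence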
KCNQ1 ephys val = KCNQ1 channel inhibitors, confirmation, orthogonal assay, cell-based, automated electrophysiology. shares compounds with KCNQ1 inh. 20% of 490 active. AID 624120, 2012. KCNQ1-CHO cells, automated patch clamp current. calls only at 10 µM;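 active = KCNQ1 current drop exceeding 3 SD of negative control wells, seen in both duplicate runs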;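 note: steady state current during a 2 s step from -80 to +40 mV; negative values mean current inhibition and positive values mean potentiation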
KCNQ2 inh = KCNQ2 channel inhibition, selectivity assay for KCNQ1 inhibitor project, cell-based; shares compounds with KCNQ1 inh; KCNQ2 cells, FluxOR thallium flux fluorescence; inhibition, % at 10 µM; 71% of 1,600 active; AID 651746, 2012;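 active = mean percent inhibition of the KCNQ2 thallium signal more than 5 SD above the buffer-only control wells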;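 note: KCNQ2 expressed in CHO cells; 0% = buffer control wells and 100% = XE-991 inhibitor control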
KCNQ1 KCNE1 spec = KCNQ1/KCNE1 channel inhibition, selectivity assay for KCNQ1 inhibitor project, CHO-K1 cells, thallium flux, FluxOR; 77% of 1,600 active; FluxOR thallium flux fluorescence; inhibition, % at 10 µM; AID 652147, 2013; shares compounds with KCNQ1 inh;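 active = mean percent inhibition of duplicate wells above the buffer-only control mean plus 3 SD of those controls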;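 note: 0% = buffer only wells and 100% = XE-991 inhibitor control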
Numbers without * were called inactive; i = inactive; nt = no result shown; + = active, no number.

SMILES	hERG rescue	KCNQ1 inh	KCNK9 block	KCNK3 block	KCNQ1 pot	KCNQ1 inh valid	CHO KCNQ1 ctr	KCNQ2 inh	KCNQ1 KCNE1 spec	others
CCCCOc1ccc(CSCCN)cc1Cl	-14	6*	i	i	i	68*	0.44	i	103%*
CC1C(=O)N2CCCc3cc(NC(=O)C(=O)NCCc4c[nH]c5ccccc45)cc1c32 (stereo not given)	-22	10*	i	i	i	26*	0.44	87%*	57%*
O=C(NCCN1C(=O)S/C(=C\c2ccc(Cl)cc2Cl)C1=O)C1=COCCO1	-15	i	i	i	i	nt	nt	nt	nt
CC(=O)Nc1ccc2nc3c(=O)n(C)c(=O)n(C)c3nc2c1	-14	8*	i	i	i	54*	0.4	i	i
COc1ccc(NC(=O)Cc2nnc(SCC(=O)NC3CCCCC3C)n2C)cc1 (stereo not given)	-4	i	i	i	i	nt	nt	nt	nt
Cc1ccc(Nc2cc(C)c(O)c(C)c2)cc1	-5	i	i	i	i	nt	nt	nt	nt
O=C(Nc1ccncc1)Nc1cccc(F)c1	-17	8*	i	i	i	48*	0.55	i	42%*
Nc1c(C(=O)Nc2nccs2)sc2nc(-c3cccs3)cc(C(F)(F)F)c12	1	i	i	i	i	nt	nt	nt	nt
COc1cccc(CNC(=O)CCNC(=O)Cn2ccc3ccccc3c2=O)c1	-17	7*	i	i	i	0	0.56	i	i
CCC(=O)NC(Nc1sc2c(c1C(=O)OC)CCC2)C(Cl)(Cl)Cl (stereo not given)	-6	i	i	i	i	nt	nt	nt	nt
COC(=O)CSC1=NS(=O)(=O)c2ccccc21	-31	8*	i	i	i	100*	0.38*	98%*	141%*
CCc1nc(SCC(=O)Nc2ccccc2OC)c2c(C)c(C)sc2n1	-11	i	i	i	i	nt	nt	nt	nt
CCCCCCCCOC(=O)CCn1[nH]c(=O)c2ccccc2c1=O	-5	i	i	i	i	nt	nt	nt	nt
Cc1ccc(N(CCCCN2C(=O)c3ccccc3C2=O)C(=O)c2ccc(Cl)s2)cc1	-12	9*	i	i	i	78*	0.49	71%*	34%*
Cc1ccc(S(=O)(=O)Nc2c(C)n(C)n(-c3ccccc3)c2=O)cc1C(=O)NCc1ccco1	nt	nt	nt	i	nt	nt	nt	nt	nt
CCCCOCCCNc1ncnc2c1[nH]c1ccccc12	-31	9*	i	i	i	154*	0.36*	121%*	198%*
CC(C)(C)C(=O)COC(=O)c1cc(-c2ccncc2)nc2ccccc12	-18	7*	i	i	i	52*	0.42	92%*	48%*
Cc1ccc(-n2nnnc2SC(C)C(N)=O)c(C)c1 (stereo not given)	-9	i	i	i	i	nt	nt	nt	nt

Source: PubChem BioAssay
